Some results are limits rather than exact numbers.

For 33 compounds, ID50, Activity and ED50 results are on record in ChEMBL document CHEMBL1122377, “Nitrogen bridgehead compounds. 38. New antiallergic 4H-pyrido[1,2-a]pyrimidin-4-ones. 3” (1983).

One assay concerns Rattus norvegicus. The experiment in a line: Antiallergic activity after iv administration using rat reaginic passive cutaneous anaphylaxis (PCA) test;Compound is toxic at 100 umol/kg.
Conditions: not given
`CC1CC=C(Nc2cccc(I)c2)c2ncc(C(=O)O)c(=O)n21` (stereo unspecified) registered an ID50 of 10 µmol/kg.

The compound `CC1CC=C(Nc2cccc(Br)c2)c2ncc(C(=O)O)c(=O)n21` (stereo unspecified) yielded an ID50 of 10 µmol/kg.

For another assay, the system named is Rattus norvegicus. The experiment in a line: Antiallergic activity after iv administration using rat reaginic passive cutaneous anaphylaxis (PCA) test;ins means insoluble.
Conditions: not given
With `CC1CCC(C(=O)N(C)C)c2ncc(C(=O)O)c(=O)n21` (stereo unspecified), the ID50 entry is “Insoluble”.

In the case of `CC1CCC(Nc2ccccc2)c2ncc(C(=O)O)c(=O)n21` (stereo unspecified), the ID50 result is listed as “Insoluble”.

Another assay relates to Rattus norvegicus. The experiment in a line: Antiallergic activity after os administration using rat reaginic passive cutaneous anaphylaxis (PCA) test; insignificant activity; per os 10e3 umol/kg exhibited 31% protection.
Conditions: not given
The format is functional.
Compound `CCOC(=O)c1cnc2n(c1=O)C(C)CCC2C(=O)Nc1ccccc1` (stereo unspecified) registered an Activity of 31%.

A further assay concerns Rattus norvegicus. The experiment in a line: Antiallergic activity after intravenous administration using rat reaginic passive cutaneous anaphylaxis (PCA) test. The format is functional.
Conditions: not given
Put shortly:
(§1)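 Inhibition in the rat reaginic PCA test after dosing; significance of each value judged by Student's t test.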
Regarding `CC1CCC(=NNc2ccccc2)c2ncc(C(=O)O)c(=O)n21` (stereo in doubt), the ID50 was 0.3 µM/kg.

Still in this assay, the particulars now being: Rattus norvegicus, iv; read-out: ID50 (the source's name).
As to `CCO/N=C1\CCC(C)n2c1ncc(C(=O)O)c2=O` (stereo unspecified), the ED50 is 24.3 µmol/kg.

Consider `CC1CC=C(Nc2cccc(F)c2)c2ncc(C(=O)O)c(=O)n21` (stereo unspecified), for which the ED50 was determined as 1.4 µmol/kg.

With `CC1CC=C(Nc2cccc(C(=O)O)c2)c2ncc(C(=O)O)c(=O)n21` (stereo unspecified), the ED50 amounted to 0.62 µmol/kg.

With `Cc1ccccc1NC1=CCC(C)n2c1ncc(C(=O)O)c2=O` (stereo unspecified), the ED50 is 5.4 µmol/kg.

As for `CC1CC=C(Nc2ccc(O)cc2)c2ncc(C(=O)O)c(=O)n21` (stereo unspecified), the ED50 amounted to 2.93 µmol/kg.

Turning to `CC1CC=C(Nc2ccccc2C(=O)O)c2ncc(C(=O)O)c(=O)n21` (stereo unspecified), the ED50 came out at 0.66 µmol/kg.

As for `CC1CC/C(=N\O)c2ncc(C(=O)O)c(=O)n21` (stereo unspecified), the ED50 was found to be 19.4 µmol/kg.

Consider `Cc1nc2n(c(=O)c1C(=O)O)C(C)CC/C2=N\O` (stereo unspecified), for which the ED50 is more than 100 µmol/kg.

`CC1CCC(=NNc2ccccc2)c2ncc(C(=O)O)c(=O)n21` (stereo in doubt; 2): the ED50 was 0.6 µmol/kg.

For the compound `CCO/N=C1\CCC(C)n2c1ncc(C(=O)OCC)c2=O` (stereo unspecified), the ED50 was 41.2 µmol/kg.

With `CC1CCC(/C(S)=N/c2ccccc2)c2ncc(C(=O)O)c(=O)n21` (stereo unspecified), the ED50 was 9.1 µmol/kg.

In the case of `C[C@H]1CC=C(Nc2ccccc2)c2ncc(C(=O)O)c(=O)n21`, the ED50 was 1.2 µmol/kg.

On to `CC1CC=C(Nc2ccccc2)c2ncc(C(=O)O)c(=O)n21` (stereo unspecified), for which the ED50 was found to be 2.1 µmol/kg.

Take `CCOC(=O)c1cnc2n(c1=O)C(C)CC/C2=N\O` (stereo unspecified): the ED50 amounted to 100 µmol/kg.

In the case of `Cc1cccc(NC2=CCC(C)n3c2ncc(C(=O)O)c3=O)c1` (stereo unspecified), the ED50 was 0.74 µmol/kg.

As for `CC1CC=C(Nc2ccc(C(=O)O)cc2)c2ncc(C(=O)O)c(=O)n21` (stereo unspecified), the ED50 stood at 3.5 µmol/kg.

Turning to `CC1CC/C(=N\N)c2ncc(C(=O)O)c(=O)n21` (stereo unspecified), the ED50 came to 42 µmol/kg.

`C[C@@H]1CC=C(Nc2ccccc2)c2ncc(C(=O)O)c(=O)n21`: the ED50 was found to be 100 µmol/kg.

As to `CC1CC=C(Nc2ccc(F)cc2)c2ncc(C(=O)O)c(=O)n21` (stereo unspecified), the ED50 came to 8.6 µmol/kg.

In the case of `CC1CCCc2ncc(C(=O)O)c(=O)n21` (stereo unspecified), the ED50 is 240 µmol/kg.

On to `CCc1nc2n(c(=O)c1C(=O)O)C(C)CC/C2=N\O` (stereo unspecified), for which the ED50 was more than 100 µmol/kg.

For the compound `CC1CCC(C(=O)Nc2ccccc2)c2ncc(C(=O)O)c(=O)n21` (stereo unspecified), the ED50 came to 0.56 µmol/kg.

On to `CC(=O)c1cccc(NC2=CCC(C)n3c2ncc(C(=O)O)c3=O)c1` (stereo unspecified), for which the ED50 came out at 0.36 µmol/kg.

Regarding `O=C(O)c1cc(=O)c2c(OCC(O)COc3cccc4oc(C(=O)O)cc(=O)c34)cccc2o1` [CROMOLYN SODIUM], the ED50 was 1 µmol/kg.

As for `CC1CC=C(N(C)c2ccccc2)c2ncc(C(=O)O)c(=O)n21` (stereo unspecified), the ED50 was more than 100 µmol/kg.

In another assay the test system is Rattus norvegicus. The experiment in a line: Antiallergic activity after os administration using rat reaginic passive cutaneous anaphylaxis (PCA) test. The format is functional.
Conditions: not given
Summed up: as §1
Take `CC1CCC(/C=N/c2ccccc2)=C2NC=C(C(=O)O)C(=O)N21` (stereo unspecified): the Activity is given as 47%.

Still in this assay, the particulars now being: read-out: ID50 (the source's name).
`CC1CC=C(Nc2ccc3ccccc3c2)c2ncc(C(=O)O)c(=O)n21` (stereo unspecified): the ED50 was found to be 30.8 µmol/kg.

As to `CC1CC=C(Nc2cccc(C(=O)O)c2)c2ncc(C(=O)O)c(=O)n21` (stereo unspecified), the ED50 turned out to be 92.6 µmol/kg.

As to `CC1CC=C(Nc2ccc(O)cc2)c2ncc(C(=O)O)c(=O)n21` (stereo unspecified), the ED50 came out at 100 µmol/kg.

With `CC1CC=C(Nc2ccc(C(=O)O)cc2)c2ncc(C(=O)O)c(=O)n21` (stereo unspecified), the ED50 was determined as 277 µmol/kg.
